Test results from ChEMBL document CHEMBL4130623, “Discovery of Highly Potent Pinanamine-Based Inhibitors against Amantadine- and Oseltamivir-Resistant Influenza A Viruses” (J Med Chem, 2018).
Activity calls are given as the source filed them. The calls are words filed in the database; no cut-off is given here.

Key:
[1] = system: Influenza A virus (A/Puerto Rico/8/1934(H1N1)); assay: Antiviral activity against Influenza A virus (A/PR/8/34 (H1N1)(NA-H274Y)) infected in MDCK cells assessed as reduction in virus-induced cytopathic effect after 48 hrs by microscopic analysis; assay type: functional, organism-based
Procedure, shortened: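 MDCK monolayers (5×10^4 cells/well, grown 24 h) were rinsed twice, infected with 100 TCID50 virus for 2 h at 37 °C in 5% CO2, and the inoculum was removed. Two-fold serial compound dilutions in DMEM with 1.5 µg/mL trypsin were added and incubated 48 h at 34 °C. CPE percentage was scored by microscope and EC50 fitted by non-linear regression.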

[2] = system: Matrix protein 2 (Influenza A virus (A/Udorn/307/1972(H3N2))), P0DOF8 [S31N]; assay: Inhibition of Influenza A virus AM2 S31N mutant expressed in Xenopus laevis frog oocytes assessed as maximum reduction in channel current at 100 uM at pH 5.5 after 2 mins by TEVC assay; assay type: cell-based
Procedure, shortened: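 Xenopus laevis oocytes were microinjected with RNA expressing A/M2 S31N. Compound was applied for 2 min at pH 5.5 and the percentage inhibition of M2 current was recorded by two-electrode voltage clamp. Each measurement was repeated twice with different cells.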

Compound	EC50 [1] [µM]	inhibition [2]
C[C@@H]1C2CC(C[C@H]1NCc1sccc1C1CC1)C2(C)C (single isomer, unassigned)	6.85	inactive
NC12CC3CC(CC(C3)C1)C2 [AMANTADINE]	> 100	
CCOC(=O)C1=C[C@@H](OC(CC)CC)[C@H](NC(C)=O)[C@@H](N)C1 [OSELTAMIVIR]	> 10	
